According to ChEMBL document CHEMBL1125605 (1991):
Values after ≈ are worked out from the molar mass of the structure shown.

How the values were obtained:
Assay type in all cases: functional
E6SM [1] = test: Concentration required to inhibit HSV-1 (KOS) induced cytopathogenicity in E6SM cells by 50%.; conditions: Homo sapiens
E6SM [2] = test: Concentration required to inhibit HSV-1 (McIntyre) induced cytopathogenicity in E6SM cells by 50%.; conditions: Homo sapiens
E6SM [3] = test: Concentration required to inhibit HSV-2(196) induced cytopathogenicity in E6SM cells by 50%.; conditions: Homo sapiens
E6SM [4] = test: Concentration required to cause a microscopically detectable alteration of normal cell morphology in E6SM cells; conditions: Homo sapiens; read-out: MIC
In short: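 Uninfected E6SM human embryonic skin-muscle fibroblasts were exposed to compound and examined under the microscope. The value is the minimum concentration that caused a detectable alteration of normal cell morphology.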

E6SM [5] = test: Concentration required to inhibit HSV-1 (F) induced cytopathogenicity in E6SM cells by 50%.; conditions: Homo sapiens
E6SM [6] = test: Concentration required to inhibit HSV-2(G) induced cytopathogenicity in E6SM cells by 50%.; conditions: Homo sapiens
E6SM [7] = test: Concentration required to inhibit HSV-2(lyons) induced cytopathogenicity in E6SM cells by 50%.; conditions: Homo sapiens
E6SM [8] = test: Concentration required to inhibit TK-HSV-1 (B2006) induced cytopathogenicity in E6SM cells by 50%.; conditions: Homo sapiens
E6SM [9] = test: Concentration required to inhibit TK-HSV-1 (VMW1837) induced cytopathogenicity in E6SM cells by 50%.; conditions: Homo sapiens
E6SM [10] = test: oncentration required to inhibit VV induced cytopathogenicity in E6SM cells by 50%.; conditions: Homo sapiens
HEL [11] = test: Concentration required to cause 50% reduction in HEL cell growth.; conditions: Homo sapiens; read-out: MIC
In short: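 Cytotoxicity was measured as inhibition of growth of HEL human embryonic lung fibroblasts. The value is the compound concentration that reduced cell growth by 50%.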

HEL [12] = test: Concentration required to inhibit CMV (Davis) induced cytopathogenicity in HEL cells by 50%.; conditions: Homo sapiens
HEL [13] = test: Concentration required to inhibit TK-VZV (07-1) induced cytopathogenicity in HEL cells by 50%.; conditions: Homo sapiens
HEL [14] = test: Concentration required to inhibit TK-VZV (YSR) induced cytopathogenicity in HEL cells by 50%.; conditions: Homo sapiens
HEL [15] = test: Concentration required to inhibit VZV (YS) induced cytopathogenicity in HEL cells by 50%.; conditions: Homo sapiens
HEL [16] = test: Concentration required to inhibit VZV (oka) induced cytopathogenicity in HEL cells by 50%.; conditions: Homo sapiens
HEL [17] = test: Concentration required to inhibit CMV (AD-169) induced cytopathogenicity in HEL cells by 50%.; conditions: Homo sapiens
E6SM [18] = test: Concentration required to inhibit VSV induced cytopathogenicity in E6SM cells by 50%.; conditions: Homo sapiens
In short: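 Antiviral assay in E6SM human embryonic skin-muscle fibroblasts, with cells infected by vesicular stomatitis virus (VSV) in microtiter plates. Virus-induced cytopathogenicity is assessed. The value is the compound concentration that reduces VSV-induced cytopathogenicity by 50%.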

Compound	MIC (E6SM [1]) [µg/mL]	MIC (E6SM [2]) [µg/mL]	MIC (E6SM [3]) [µg/mL]	minimum cytotoxic concentration (morphology alteration) (E6SM [4]) [µg/mL]	MIC (E6SM [5]) [µg/mL]	MIC (E6SM [6]) [µg/mL]	MIC (E6SM [7]) [µg/mL]	MIC (E6SM [8]) [µg/mL]	MIC (E6SM [9]) [µg/mL]	MIC (E6SM [10]) [µg/mL]	CC50 (50% cell growth inhibitory concentration) (HEL [11]) [µg/mL]	MIC (HEL [12]) [µg/mL]	MIC (HEL [13]) [µg/mL]	MIC (HEL [14]) [µg/mL]	MIC (HEL [15]) [µg/mL]	MIC (HEL [16]) [µg/mL]	MIC (HEL [17]) [µg/mL]	MIC (E6SM [18]) [µg/mL]
O=c1[nH]c(=O)n([C@H]2C[C@H](O)[C@@H](CO)O2)cc1-c1ccc(Br)s1	0.03 (≈ 0.0771 µM)	0.02 (≈ 0.0514 µM)	> 200	> 400	0.07 (≈ 0.18 µM)	150 (≈ 385 µM)	150 (≈ 385 µM)	150 (≈ 385 µM)	150 (≈ 385 µM)	70 (≈ 180 µM)	155 (≈ 398 µM)	> 100	> 40	> 40	0.03 (≈ 0.0771 µM)	0.03 (≈ 0.0771 µM)	> 100	
O=c1[nH]c(=O)n([C@H]2C[C@H](O)[C@@H](CO)O2)cc1-c1cccs1	0.45 (≈ 1.45 µM)	0.1 (≈ 0.322 µM)	150 (≈ 483 µM)	> 400	0.2 (≈ 0.644 µM)	250 (≈ 806 µM)	100 (≈ 322 µM)	300 (≈ 967 µM)	150 (≈ 483 µM)	> 400	> 200	250 (≈ 806 µM)	180 (≈ 580 µM)	> 400	41 (≈ 132 µM)	18 (≈ 58 µM)	250 (≈ 806 µM)	
O=c1[nH]c(=O)n([C@@H]2C[C@H](O)[C@@H](CO)O2)cc1-c1cccs1	> 200		150 (≈ 483 µM)	> 400		> 300	100 (≈ 322 µM)	> 200	150 (≈ 483 µM)	> 200	180 (≈ 580 µM)		85 (≈ 274 µM)	80 (≈ 258 µM)	> 100	75 (≈ 242 µM)	> 100	
O=c1[nH]c(=O)n([C@H]2C[C@H](O)[C@@H](CO)O2)cc1-c1ccc(Cl)s1	0.02 (≈ 0.058 µM)	0.004 (≈ 0.0116 µM)	> 200	> 400	0.04 (≈ 0.116 µM)	> 200	> 200	> 200	> 200	> 200	> 50		35 (≈ 102 µM)	65 (≈ 189 µM)	0.02 (≈ 0.058 µM)	0.02 (≈ 0.058 µM)	> 40	
O=c1[nH]c(=O)n([C@H]2C[C@H](O)[C@@H](CO)O2)cc1-c1ccc(Cl)o1	0.2 (≈ 0.608 µM)	0.4 (≈ 1.22 µM)	150 (≈ 456 µM)	> 400	0.2 (≈ 0.608 µM)	150 (≈ 456 µM)	150 (≈ 456 µM)	150 (≈ 456 µM)	150 (≈ 456 µM)	45 (≈ 137 µM)	105 (≈ 319 µM)	> 100	> 100	> 100	3 (≈ 9.13 µM)	2.5 (≈ 7.61 µM)	> 100	> 200
O=c1[nH]c(=O)n([C@H]2C[C@H](O)[C@@H](CO)O2)cc1-c1ccc(Br)o1	0.15 (≈ 0.402 µM)	0.2 (≈ 0.536 µM)	150 (≈ 402 µM)	> 400	0.1 (≈ 0.268 µM)	150 (≈ 402 µM)	300 (≈ 804 µM)	100 (≈ 268 µM)		70 (≈ 188 µM)	125 (≈ 335 µM)	> 100	> 100	> 100	3 (≈ 8.04 µM)	3 (≈ 8.04 µM)	> 100	> 200
